Data as given in paper PMC10362183 (Heliyon, 2023).
Read-outs that look alike come from different tables or passages of the source.

Assays:
[1] = system: human monocytes (U-937 ATCC CRL-1593.2); assay: Cytotoxic activity, MTT assay on U-937 cells; type: cell-based; details: 72 h
Procedure, shortened: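 Exponential-phase cells at 1 × 10^5 cells/mL in RPMI-1640 with 10% FBS. Test compound (200, 50, 12.5, 3.125 μg/mL) was added in PBS with 0.5% DMSO for 72 h at 37 °C, 5% CO2. MTT was then added for 3 h, the reaction stopped with isopropanol/SDS, and absorbance read at 570 nm. Viability was taken relative to untreated cells, with blank subtraction. LC50 was by probit linear regression. Triplicates, ≥2 independent experiments.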

[2] = system: intracellular amastigotes of L. panamensis (MHOM/CO/87/UA140-EGFP strain); assay: Antileishmanial activity on intracellular amastigotes, flow cytometry; type: cell-based
Procedure, shortened: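 U-937 cells (3 × 10^5 cells/mL, RPMI-1640, 0.1 μg/mL PMA) infected with stationary-phase EGFP-transfected promastigotes at 15:1 for 3 h at 34 °C, then washed. After 24 h, test compound was added at 50, 12.5, 3.125 and 0.78 μg/mL for 72 h at 37 °C, 5% CO2. Amphotericin B served as positive control. Detached cells were read by flow cytometry (488/525 nm, 10,000 events). EC50 was by probit from MFI relative to untreated wells. Triplicates, ≥2 independent experiments.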

[3] = system: Trypanosoma cruzi (Tulahuen strain transfected with the β-galactosidase gene); assay: Antitrypanosomal activity on intracellular amastigotes, β-galactosidase readout; type: cell-based; details: read-out: Trypanosomal CE50; intracellular amastigotes in U-937 cells, 72 h
[4] = system: P. falciparum (3D7 strain); assay: Antiplasmodial activity, LDH assay; type: cell-based
[5] = Electrochemical measurements; type: physicochemical; details: cyclical cathodic and anodic currents, low potential range, ACN, TBAB 0.1 M
Procedure, shortened: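 Cyclic voltammetry used a glassy carbon working electrode, Ag/AgCl reference and platinum counter electrode, in acetonitrile with 0.1 M TBAB as supporting electrolyte. The scan ran from −1.5 to 2.5 V at 150 mV/s. p-Quinone was run under the same conditions as experimental control.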

[6] = read-out: Leishmanial CE50, intracellular amastigotes in U-937 cells, 72 h
[7] = read-out: Plasmodial CE50, 3D7 strain, 72 h
[8] = Leishmania panamensis, U-937, 72 h, read-out: Leishmanial CE50
[9] = Plasmodium falciparum, 3D7, 72 h, read-out: Plasmodial CE50, 3D7 strain, 72 h
[10] = Leishmania panamensis, read-out: Antileishmanial activity

Compound: 3-(4-Chlorobenzyl)-4H-thiochromen-4-one 1,1-dioxide [Compound 14c]
- Cytotoxicity CL50 [1]: 20.81 µM
- EC50 ([2]; read-out: Antileishmanial activity, Table 2, own compounds, repeats Table 1): 18.2 µM
- EC50 [2, 6]: 18.2 µM
- EC50 [3]: 129 µM
- EC50 [4, 7]: 46.7 µM

Compound: 6-Phenyl-4H-thiochromen-4-one 1,1-dioxide [Compound 21d]
- Cytotoxicity CL50 [1]: 276.03 µM
- EC50 [2, 6]: 691 µM
- EC50 [3]: 260 µM
- EC50 [4, 7]: 75.4 µM

Compound: 6-Phenyl-4H-thiochromen-4-one 1,1-dioxide [Compound 21e]
- Cytotoxicity CL50 [1]: 254.35 µM
- EC50 [2, 6]: 74 µM
- EC50 [3]: 735 µM
- EC50 [4, 7]: 61.4 µM

Compound: O=C1C=CS(=O)(=O)c2ccccc21 [Compound 6a, 4H-Thiochromen-4-one 1,1-dioxide]
- EC50 [2, 8]: 137 µM
- EC50 [4, 9]: 717 µM
- electrochemical behavior [5]: unexpected capacitive behavior

Compound: O=C1C=CS(=O)(=O)c2ccc(F)cc21 [Compound 6b, 6-Fluoro-4H-thiochromen-4-one 1,1-dioxide]
- Cytotoxicity CL50 [1]: 274.83 µM
- EC50 [4, 9]: 111 µM

Compound: O=C1C=CS(=O)(=O)c2ccc(Cl)cc21 [Compound 6c, 6-Chloro-4H-thiochromen-4-one 1,1-dioxide]
- Cytotoxicity CL50 [1]: 215.05 µM
- EC50 [4, 9]: 89.9 µM

Compound: O=C1C=CS(=O)(=O)c2ccc(Br)cc21 [Compound 6d, 6-Bromo-4H-thiochromen-4-one 1,1-dioxide]
- EC50 [2, 8]: 106 µM
- EC50 [4, 9]: 71.2 µM

Compound: O=C1C=CS(=O)(=O)c2cc(Br)ccc21 [Compound 6e, 7-Bromo-4H-thiochromen-4-one 1,1-dioxide]
- Cytotoxicity CL50 [1]: 252.48 µM
- EC50 [4, 9]: 76.3 µM

Compound: O=C1C=CS(=O)(=O)c2c(Br)cccc21 [Compound 6f, 8-Bromo-4H-thiochromen-4-one 1,1-dioxide]
- Cytotoxicity CL50 [1]: 318.45 µM
- EC50 [2, 8]: 149 µM
- EC50 [4, 9]: 82.8 µM

Compound: CC1=CC(=O)c2ccccc2S1(=O)=O [Compound 11a, 2-Methyl-4H-thiochromen-4-one 1,1 dioxide]
- Cytotoxicity CL50 [1]: 59.12 µM
- EC50 [2, 8]: 35.6 µM
- EC50 [4, 9]: 140 µM

Compound: O=C1C(Cc2ccccc2Cl)=CS(=O)(=O)c2ccccc21 [Compound 14a, 3-(2-Chlorobenzyl)-4H-thiochromen-4-one 1,1-dioxide]
- Cytotoxicity CL50 [1]: 83.61 µM
- EC50 [2, 8]: 289 µM
- EC50 [4, 9]: 71.2 µM

Compound: O=C1C(Cc2ccc(Cl)cc2)=CS(=O)(=O)c2ccccc21 [Compound 14b, 3-(4-Chlorobenzyl)-4H-thiochromen-4-one 1,1-dioxide]
- EC50 [2, 8]: 63.6 µM
- EC50 [2, 10]: 63.6 µM
- EC50 [4, 9]: 50.6 µM

Compound: O=C1C(Cc2ccco2)=CS(=O)(=O)c2ccccc21 [Compound 17a, 3-(Furan-2-yl-methyl)-4H-thiochromen-4-one 1,1-dioxide]
- EC50 [2, 8]: 72.9 µM
- EC50 [2, 10]: 72.9 µM
- EC50 [4, 9]: 70.2 µM

Compound: O=C1C(Cc2cccs2)=CS(=O)(=O)c2ccccc21 [Compound 17b, 3-(Thiophen-2-yl-methyl)-4H-thiochromen-4-one 1,1-dioxide]
- Cytotoxicity CL50 [1]: 12.70 µM
- EC50 [2, 8]: 16.5 µM
- EC50 [2, 10]: 16.5 µM
- EC50 [4, 9]: 99.3 µM

Compound: O=C1C=CS(=O)(=O)c2ccc(-c3cc(C(F)(F)F)cc(C(F)(F)F)c3)cc21 [Compound 21a, 6-(3,5-Bis(trifluoromethyl)phenyl) 4 H-thiochromen-4-one 1,1-dioxide]
- Cytotoxicity CL50 [1]: 83.61 µM
- EC50 [2, 8]: 289 µM
- EC50 [4, 9]: 71.2 µM

Compound: O=C1C=CS(=O)(=O)c2cc(-c3cc(C(F)(F)F)cc(C(F)(F)F)c3)ccc21 [Compound 21b, 7-(3,5-Bis(trifluoromethyl)phenyl)-4H-thiochromen-4-one 1,1-dioxide]
- Cytotoxicity CL50 [1]: 49.16 µM
- EC50 [2, 8]: 102 µM
- EC50 [4, 9]: 98.1 µM

Compound: O=C1C=CS(=O)(=O)c2c1cccc2-c1cc(C(F)(F)F)cc(C(F)(F)F)c1 [Compound 21c, 8-(3,5-Bis(trifluoromethyl)phenyl)-4H-thiochromen-4-one 1,1-dioxide]
- Cytotoxicity CL50 [1]: 23.20 µM
- EC50 [2, 8]: 9.3 µM
- EC50 [2, 10]: 9.3 µM
- EC50 [4, 9]: 71.4 µM
